pEC50, pIC50: −log10 of the molar value.
Experiments:
[1] = Inhibition of histidine-tagged HCV NS5Bdelta21 by scintillation proximity assay; parameters: species or system Hepacivirus hominis
How it was run: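 Soluble truncated NS5B at 12 nM. Reaction contains 0.01% w/v BSA, with no dodecyl-β-D-maltoside or IGEPAL. Other conditions follow an earlier method. IC50 is the mean of duplicate experiments on two separate weighings.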

[2] = Inhibition of calf thymus DNA-directed RNA polymerase 2; parameters: species or system Bos taurus
Hepatitis C virus = test: Antiviral activity against Hepatitis C virus subtype 1b infected in human Huh7 cells assessed as inhibition of viral RNA replication; format: functional, organism-based, Hepacivirus hominis, genotype 1b, Huh-7; settings: for pEC50: Hepatitis C virus, genotype 1b, Huh-7, read-out: EC50
How it was run: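 Stable subgenomic HCV genotype 1b replicon in Huh-7 cells carrying a modified luciferase reporter. EC50 from duplicate or more determinations. Some inhibitors were also run in a 72 h replicon format, with HCV RNA normalized to total cellular RNA. Cytotoxicity checked as TC50.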

Compound | pIC50 [1] | pIC50 [2] | pEC50 (Hepatitis C virus) | EC50 (Hepatitis C virus; huh-7)
CCN(Cc1ccncc1)C(=O)Cn1c(-c2ccoc2)c(C2CCCCC2)c2ccc(C(=O)O)cc21 | 7.40 | < 3.60 |  | 
CN(C)C(=O)Cn1c(-c2cnccn2)c(C2CCCCC2)c2ccc(C(=O)O)cc21 | 6.80 | < 3.60 |  | 
C=C(C)n1c(-c2ccoc2)c(C2CCCCC2)c2ccc(C(=O)O)cc21 | 6.44 |  | < 5.00 | 
O=C(O)c1ccc2c(C3CCCCC3)c(-c3ccoc3)n(CC(=O)N3CCCCC3)c2c1 | 7.40 | < 3.60 | 6.09 | 
NC(=O)Cn1c(-c2ccoc2)c(C2CCCCC2)c2ccc(C(=O)O)cc21 | 7.40 |  | 5.62 | 
CCOC(=O)Cn1c(-c2ccoc2)c(C2CCCCC2)c2ccc(C(=O)O)cc21 | 7.05 |  | 5.07 | 
O=C(Cn1c(-c2ccoc2)c(C2CCCCC2)c2ccc(C(=O)O)cc21)Nc1ccccc1 | 7.10 | < 3.60 |  | 
Nc1cccc(Cn2c(-c3ccoc3)c(C3CCCCC3)c3ccc(C(=O)O)cc32)c1 | 6.89 |  | < 5.10 | 
CC(C(=O)O)n1c(-c2ccoc2)c(C2CCCCC2)c2ccc(C(=O)O)cc21 (racemic) | 5.55 |  |  | 
O=C(O)Cn1c(-c2ccoc2)c(C2CCCCC2)c2ccc(C(=O)O)cc21 | 7.22 |  |  | 
O=C(O)c1ccc(Cn2c(-c3ccoc3)c(C3CCCCC3)c3ccc(C(=O)O)cc32)cc1 | 7.40 |  |  | 
O=C(O)c1ccc2c(c1)nc(-c1ccoc1)n2C1CCCCC1 | 5.96 |  |  | Not Active
O=C(Cn1c(-c2ccoc2)c(C2CCCCC2)c2ccc(C(=O)O)cc21)NCc1ccccc1 | 7.22 | < 3.60 |  | 
O=C(O)CCn1c(-c2ccoc2)c(C2CCCCC2)c2ccc(C(=O)O)cc21 | 6.68 |  |  | 
O=C(O)c1ccc2c(C3CCCCC3)c(-c3ccccn3)n(CC(=O)N3CCC(N4CCCC4)CC3)c2c1 |  | < 3.60 |  | 
Cn1c(-c2ccoc2)c(C2CCCCC2)c2ccc(C(=O)N[C@@H](Cc3c[nH]c4ccc(O)cc34)c3cscn3)cc21 | 7.00 |  | 7.30 | 
O=C(O)c1cccc(Cn2c(-c3ccoc3)c(C3CCCCC3)c3ccc(C(=O)O)cc32)c1 | 7.15 |  |  | 

Compound | pIC50 [1] | pIC50 [2] | pEC50 (Hepatitis C virus) | EC50 (Hepatitis C virus; huh-7)
O=C(O)c1ccc2c(C3CCCCC3)c(-c3ccoc3)n(CC(=O)N3CCCC3)c2c1 | 7.40 | < 3.60 |  | 
O=C(O)c1ccc2c(C3CCCCC3)c(-c3ccoc3)[nH]c2c1 | 7.52 |  | 5.17 | 
CCn1c(-c2ccoc2)c(C2CCCCC2)c2ccc(C(=O)O)cc21 | 7.15 |  | < 5.00 | 
Cc1ccccc1Cn1c(-c2ccoc2)c(C2CCCCC2)c2ccc(C(=O)O)cc21 | 6.54 |  |  | 
O=C(O)c1ccc2c(C3CCCCC3)c(-c3ccoc3)n(Cc3ccccc3)c2c1 | 6.60 |  |  | 
O=C(O)c1ccc2c(C3CCCCC3)c(-c3ccoc3)n(Cc3ccccn3)c2c1 | 6.89 |  |  | 
O=C(Cn1c(-c2ccoc2)c(C2CCCCC2)c2ccc(C(=O)O)cc21)NCC1CCCCC1 | 6.92 | < 3.60 |  | 
O=C(O)c1ccc2c(C3CCCCC3)c(-c3cnccn3)n(CC(=O)N3CCOCC3)c2c1 | 7.00 | < 3.60 |  | 
CN(C(=O)Cn1c(-c2ccoc2)c(C2CCCCC2)c2ccc(C(=O)O)cc21)C1CCCCC1 | 6.96 | < 3.60 |  | 
Cc1cccc(C)c1Cn1c(-c2ccoc2)c(C2CCCCC2)c2ccc(C(=O)O)cc21 | < 3.86 |  |  | 
O=C(O)c1ccc2c(C3CCCCC3)c(-c3ccoc3)n(CCO)c2c1 | 7.00 |  | < 5.00 | 
CC(C)NC(=O)Cn1c(-c2ccoc2)c(C2CCCCC2)c2ccc(C(=O)O)cc21 | 7.30 | < 3.60 |  | 
O=C(O)c1ccc2c(C3CCCCC3)c(-c3ccccn3)n(CC(=O)N3CCOCC3)c2c1 |  | < 3.60 |  | 
Nc1ccccc1Cn1c(-c2ccoc2)c(C2CCCCC2)c2ccc(C(=O)O)cc21 | 7.05 |  | 5.54 | 
C=CCn1c(-c2ccoc2)c(C2CCCCC2)c2ccc(C(=O)O)cc21 | 7.10 |  | < 5.00 | 
COCCNC(=O)Cn1c(-c2ccoc2)c(C2CCCCC2)c2ccc(C(=O)O)cc21 | 7.30 | < 3.60 |  | 

Source: ChEMBL document CHEMBL1156857, “N-Acetamideindolecarboxylic acid allosteric 'finger-loop' inhibitors of the hepatitis C virus NS5B polymerase: discovery and initial optimization studies” (Bioorg Med Chem Lett, 2010)
